Assay results published in ChEMBL document CHEMBL4680093 (J Med Chem, 2016).

Key:
Cytochrome P450 3A4 = Cytochrome P450 3A4 (Homo sapiens, UniProt P08684); experiment: Inhibition of CYP3A4 in pooled human liver microsomes using midazolam as substrate in presence of NADPH incubated for 10 mins by LC-MS/MS analysis
[1] = target: 11-beta-hydroxysteroid dehydrogenase 1 (Mus musculus, UniProt P50172); experiment: Inhibition of mouse 11beta-HSD1 expressed in microsomes; set-up: species or system Microsome
11-beta-hydroxysteroid dehydrogenase 1, sequence (P50172 whole entry): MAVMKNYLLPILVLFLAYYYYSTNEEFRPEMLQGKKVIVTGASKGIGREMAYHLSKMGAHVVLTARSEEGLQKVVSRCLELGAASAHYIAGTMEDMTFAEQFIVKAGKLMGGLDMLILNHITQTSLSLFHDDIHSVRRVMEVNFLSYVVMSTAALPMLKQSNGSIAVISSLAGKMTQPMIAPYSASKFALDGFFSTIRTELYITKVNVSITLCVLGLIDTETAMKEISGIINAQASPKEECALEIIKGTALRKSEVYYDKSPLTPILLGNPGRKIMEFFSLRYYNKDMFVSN
Method in brief: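 HEK293 cell lysates (microsomal fractions) overexpressing human or mouse 11β-HSD1 were incubated with cortisone, a range of inhibitor concentrations and an NADPH regenerating system in sodium phosphate buffer at 37°C for 1 h. Cortisol in the supernatant was quantified by ELISA. Percent inhibition was fitted to a sigmoidal dose-response curve to give IC50.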

[2] = target: T1, 11-beta-hydroxysteroid dehydrogenase type 2 (Homo sapiens, UniProt P80365); experiment: Inhibition of human 11beta-HSD2 expressed in microsomes; set-up: species or system Microsome
T1 sequence (P80365 whole entry): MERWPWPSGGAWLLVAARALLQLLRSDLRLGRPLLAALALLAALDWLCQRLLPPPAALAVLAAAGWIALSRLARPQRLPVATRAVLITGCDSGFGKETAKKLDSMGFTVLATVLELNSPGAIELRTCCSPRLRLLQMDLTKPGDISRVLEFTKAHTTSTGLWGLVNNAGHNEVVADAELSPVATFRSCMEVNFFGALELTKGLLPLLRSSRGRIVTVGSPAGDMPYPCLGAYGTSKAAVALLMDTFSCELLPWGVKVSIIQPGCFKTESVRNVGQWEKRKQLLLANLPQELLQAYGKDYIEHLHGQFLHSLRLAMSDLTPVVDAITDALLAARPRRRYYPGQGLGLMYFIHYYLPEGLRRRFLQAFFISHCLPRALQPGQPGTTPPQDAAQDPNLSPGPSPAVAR

[3] = target: T2, Mineralocorticoid receptor (Homo sapiens, UniProt P08235); experiment: Antagonist activity at mineralocorticoid receptor (unknown origin)
T2 sequence (P08235 whole entry): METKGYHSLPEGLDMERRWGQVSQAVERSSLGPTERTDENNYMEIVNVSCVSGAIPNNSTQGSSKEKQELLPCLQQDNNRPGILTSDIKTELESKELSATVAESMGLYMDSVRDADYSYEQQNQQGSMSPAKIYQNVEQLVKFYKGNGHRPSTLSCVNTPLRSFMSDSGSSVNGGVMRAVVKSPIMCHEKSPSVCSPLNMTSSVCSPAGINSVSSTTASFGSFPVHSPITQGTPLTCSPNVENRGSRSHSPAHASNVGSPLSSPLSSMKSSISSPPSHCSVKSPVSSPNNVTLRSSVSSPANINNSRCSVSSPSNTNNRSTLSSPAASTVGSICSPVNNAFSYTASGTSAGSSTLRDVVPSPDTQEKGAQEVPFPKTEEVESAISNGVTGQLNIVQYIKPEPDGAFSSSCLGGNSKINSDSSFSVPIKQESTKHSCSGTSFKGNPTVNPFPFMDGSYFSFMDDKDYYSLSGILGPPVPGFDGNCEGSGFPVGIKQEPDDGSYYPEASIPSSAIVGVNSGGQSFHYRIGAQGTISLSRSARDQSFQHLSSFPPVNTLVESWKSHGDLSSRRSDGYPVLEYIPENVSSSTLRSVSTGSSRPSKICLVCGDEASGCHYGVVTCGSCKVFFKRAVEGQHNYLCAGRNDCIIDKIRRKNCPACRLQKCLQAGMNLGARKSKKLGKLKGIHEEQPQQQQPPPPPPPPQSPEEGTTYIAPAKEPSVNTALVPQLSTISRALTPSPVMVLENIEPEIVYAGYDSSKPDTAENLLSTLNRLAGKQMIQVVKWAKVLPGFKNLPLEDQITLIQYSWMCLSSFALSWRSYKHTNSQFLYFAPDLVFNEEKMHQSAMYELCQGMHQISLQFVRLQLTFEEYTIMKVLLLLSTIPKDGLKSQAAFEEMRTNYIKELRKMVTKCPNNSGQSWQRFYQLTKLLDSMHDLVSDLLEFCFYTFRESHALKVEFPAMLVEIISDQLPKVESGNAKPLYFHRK

[4] = Clearance in mouse at 1 mg/kg, iv; format: ADME, organism-based; conditions: in vivo
[5] = Half life in mouse at 1 mg/kg, iv; format: ADME, organism-based; conditions: in vivo
[6] = AUC in mouse at 1 mg/kg, iv; format: ADME, organism-based; set-up: dose 1 mg/kg; conditions: in vivo
Mus musculus = experiment: Improvement in lipid profile in C57BL/6-Lep^ob (ob/ob) mouse assessed as LDL cholesterol level at 20 mg/kg, po dosed once daily for 25 days co-treated with 300 mg/kg. po QD for 25 days metformin (reference value: 30.3 +/- 0.8 mg/dl); conditions: time 25 day

Cytochrome P450 3A4, sequence (P08684 whole entry): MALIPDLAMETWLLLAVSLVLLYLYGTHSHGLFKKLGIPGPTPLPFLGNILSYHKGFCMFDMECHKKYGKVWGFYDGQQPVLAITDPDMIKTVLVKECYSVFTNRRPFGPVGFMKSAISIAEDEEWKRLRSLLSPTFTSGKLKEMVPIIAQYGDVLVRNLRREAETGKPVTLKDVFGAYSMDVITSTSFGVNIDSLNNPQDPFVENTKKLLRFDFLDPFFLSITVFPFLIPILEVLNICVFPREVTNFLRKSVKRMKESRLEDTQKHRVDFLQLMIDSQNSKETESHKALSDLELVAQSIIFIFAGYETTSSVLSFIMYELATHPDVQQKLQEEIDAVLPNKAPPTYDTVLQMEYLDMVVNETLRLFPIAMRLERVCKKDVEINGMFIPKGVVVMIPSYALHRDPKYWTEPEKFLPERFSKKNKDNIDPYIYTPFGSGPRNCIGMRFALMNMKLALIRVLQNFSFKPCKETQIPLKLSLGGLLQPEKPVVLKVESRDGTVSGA

C[C@@H]1CN(c2ccc(S(C)(=O)=O)cc2F)CCN1c1nccc(C(=O)NC2C3CC4CC2CC(O)(C4)C3)n1 (stereo partly drawn)
IC50 (Cytochrome P450 3A4): > 10 µM
IC50 [1]: 0.0016 µM
IC50 [2]: > 10 µM
EC50 [3]: > 5 µM
clearance [4]: 7 mL/min/kg
half-life [5]: 1.7 h
AUC [6]: 2350 ng·h/mL
Activity (Mus musculus): 17.2 mg/dL
